slope, outcome and inhibition data for 40 molecules are collected here from PubChem BioAssay.

A number with no mark means an inactive call. Activity calls are given as the source filed them.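 Rule for the calls, unless noted: active = a full or partial loss of lipid-probe fluorescence in the fish gall bladder, intestine or both, judged by eye; inactive = no fluorescence loss, or compound toxic to the fish.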

As a reminder, the inhibition is the relative decrease from the control value, in per cent.

The first experiment deals with Alpha-2C adrenergic receptor (Homo sapiens) (UniProt P18825). Nature of the experiment: compounds altering alpha2C-coupled GIRK flux – cell-based, HEK293 alpha2C/GIRK1/2, thallium flux, primary screen (AID 624;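 active = fluorescence slope after compound addition differing from the mean of all screened samples at 99.7% confidence, in either direction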;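 note: slope of fluorescence ratio to pre-addition baseline per second over 15 to 24 s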). The following applies: thallium flux BTC fluorescence, at 10 µM, actives lie on both sides.
Alpha-2C adrenergic receptor (Homo sapiens), sequence (P18825 whole entry, looked up): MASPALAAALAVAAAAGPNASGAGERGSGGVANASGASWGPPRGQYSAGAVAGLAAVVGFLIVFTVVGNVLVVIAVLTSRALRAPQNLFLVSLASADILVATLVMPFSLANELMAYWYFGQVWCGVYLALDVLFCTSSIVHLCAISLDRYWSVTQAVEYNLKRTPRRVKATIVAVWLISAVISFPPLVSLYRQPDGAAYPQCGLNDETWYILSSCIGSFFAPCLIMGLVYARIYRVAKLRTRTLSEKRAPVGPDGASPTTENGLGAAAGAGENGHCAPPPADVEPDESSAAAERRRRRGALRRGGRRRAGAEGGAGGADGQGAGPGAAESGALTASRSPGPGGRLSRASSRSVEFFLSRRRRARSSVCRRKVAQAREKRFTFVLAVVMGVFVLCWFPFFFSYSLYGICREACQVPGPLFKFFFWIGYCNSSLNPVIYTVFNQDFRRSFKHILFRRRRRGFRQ
Consider `COc1ccc(N2CCN(C(=O)CSc3ccccc3)CC2)cc1`, for which the slope was 0.00515.

On to `COC(=O)CCn1nnc(-c2ccc(C)cc2)n1`, for which the slope is 0.00816.

For `COc1cccc(NC(=O)c2ccccc2NS(C)(=O)=O)c1`, the slope is 0.00548.

Regarding `CN(CC(=O)Nc1cccnc1)S(=O)(=O)c1cc(Cl)ccc1Cl`, the slope is 0.00566.

In the case of `CC12CN3CCN(CC(C3)C1(O)CN1CCCCC1)C2` (stereo not drawn), the slope is 0.00521.

Take `CC1CC(C)CN(c2nc3c(c(=O)[nH]c(=O)n3C)n2CCCSc2nc3ccccc3s2)C1` (stereo not drawn): the slope was 0.00577.

For the molecule `O=C(c1cccnc1)N1CCN(C(=O)c2ccccc2F)CC1`, the slope is 0.00512.

`CCOc1nc(NCCC2=CCCCC2)nc(N2CCOCC2)n1`: the slope was 0.00441.

System in another experiment: not listed separately
Nature of the experiment: inhibitors of larval lipid processing in zebrafish, primary screen, whole organism, PED6 fluorescence, gall bladder and intestine (AID 686).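 Note: larvae 5 to 7 days old with five fish per well; signal comes from phospholipase A2 cleavage of quenched PED6 carried via bile; overnight exposure to compound and PED6 before scoring.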 Conditions: Zebrafish larvae PED6 lipid processing, fluorescence scoring; screened at 20 µM (by protocol). The gist of the method:
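Test system – live zebrafish larvae aged 5-7 days, whole organism · Buffer or medium – E3 fish medium · Reagent – quenched phospholipase substrate PED6, 100 nM final, ingested by larvae · Doses – 20 µM single dose · Incubation – overnight compound and PED6 incubation · Technique – visual fluorescence microscopy scoring of gall bladder, gut · Read-out basis – visual per-well fluorescence inhibition score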
Turning to `NS(=O)(=O)c1ccc(NC(=O)CSc2nnc(Cc3cccs3)n2-c2ccccc2)cc1`, the molecule was called inactive.

As to `O=C(O)CSc1ncn[nH]1`, the molecule was classed as inactive.

Consider `Cc1ccc2c(C(=O)CN3CCSCC3)c(C)[nH]c2c1`, for which the molecule was classed as inactive.

For `COc1cccc(CC(=O)Nn2c(C)nc3ccccc3c2=O)c1`, the result was inactive.

For the molecule `Cc1nnc(SCc2cccc(Oc3ccccc3)c2)n1N`, the call was inactive.

For the molecule `CC(CCc1ccccc1)NC(=O)C1CCN(S(=O)(=O)c2cnc[nH]2)CC1` (stereo not drawn), the molecule was classed as inactive.

Take `Cc1ccc(C)n1-c1ccc(-n2cnnn2)cc1`: the call was inactive.

For the molecule `CC(OC(=O)CNC(=O)C12CC3CC(CC(C3)C1)C2)C(=O)Nc1ccc(N2CCOCC2)cc1` (stereo not drawn), the molecule was called inactive.

`CC(C)CC(c1nnnn1C(C)(C)C)N1CCN(C2CCCC2)CC1` (stereo not drawn): the result was inactive.

With `CCOC(=O)C1=C(c2ccccc2)N2CCS(=O)(=O)N=C2S1`, the call was inactive.

Take `CCOC(=O)Nc1ccc2c(c1)N(C(=O)CCN1CCOCC1)c1ccccc1S2`: the molecule was classed as inactive.

Consider `c1cnc(NCCNc2ncccn2)nc1`, for which the outcome was inactive.

In the case of `CN(C)C(=O)COc1ccc2cc(-c3ccccc3)c(=O)oc2c1`, the molecule was classed as inactive.

In the case of `COc1ccc(COC(=O)c2n[nH]c3ccccc23)cc1F`, the molecule was classed as inactive.

`Cc1cc(C(=O)COC(=O)CCc2nc3ccccc3s2)c(C)n1C`: the molecule was classed as inactive.

Take `Cn1c(=O)cc(SCC(=O)NCc2cccnc2)c2ccccc21`: the result was inactive.

Consider `CSc1ccc(-c2cc(=O)c3ccccc3o2)cc1`, for which the result was inactive.

Consider `Cn1c(C(=O)OC(C(=O)NC2CCCC2)c2cccnc2)cc2sccc21` (stereo not drawn), for which the outcome is “active; weak signal in gallbladder and intestine”.

In the case of `C=CCSc1nnc(-c2ccc(Cl)cc2Cl)o1`, the molecule was classed as inactive.

For the molecule `COCc1nnc(SCC(=O)NC(C)c2ccccc2)n1-c1ccccc1` (stereo not drawn), the molecule was called inactive.

As for `Cc1nc2ccc(F)cc2cc1C(=O)NCC1CCCO1` (stereo not drawn), the call was inactive.

Turning to `COc1ccc(OCCOC(=O)c2cccc(-n3cnnn3)c2)cc1`, the outcome was inactive.

`Cc1occc1-c1nnc(SCC(=O)N2CCOCC2)n1Cc1ccco1`: the call was inactive.

For `COc1ccccc1C(=O)NCC(c1cccnc1)N(C)C` (stereo not drawn), the call was inactive.

In the case of `O=C1NC(=O)C(CC(=O)N(c2ccccc2)C2(C(=O)NC3CCCC3)CCCCC2)N1` (stereo not drawn), the molecule was classed as inactive.

For `CCOC(=O)N1CCN(C(=O)CN(Cc2ccccc2)S(=O)(=O)c2ccc(OC)c(C)c2)CC1`, the outcome was inactive.

Take `O=C(CSc1nc2ccccc2o1)N1CCN(C(=O)c2ccco2)CC1`: the molecule was classed as inactive.

With `c1cc2c(cc1C1CCCN1)OCCCO2` (stereo not drawn), the molecule was called inactive.

`COCCNC(=O)C(c1ccc(C)o1)N(C(=O)c1snc(C(N)=O)c1N)c1ccc(C)cc1` (stereo not drawn): the molecule was classed as inactive.

As to `O=C(CN1CCN(Cc2ccccc2)CC1)NCC1COc2ccccc2O1` (stereo not drawn), the result was inactive.

For the molecule `Cc1nc2ccccc2nc1OCC(=O)Nc1cc(C(F)(F)F)ccc1N1CCOCC1`, the result was inactive.

On to `O=C(COc1ccc(F)cc1)Nc1ccc(-n2cnnn2)cc1`, for which the outcome was inactive.

For `COc1ccc(N2CCN(C(=O)CSc3ccccc3)CC2)cc1`, the result was inactive.

For the molecule `COC(=O)CCn1nnc(-c2ccc(C)cc2)n1`, the outcome was inactive.

As for `COc1cccc(NC(=O)c2ccccc2NS(C)(=O)=O)c1`, the result was inactive.

`CN(CC(=O)Nc1cccnc1)S(=O)(=O)c1cc(Cl)ccc1Cl`: the molecule was called inactive.

In the case of `CC12CN3CCN(CC(C3)C1(O)CN1CCCCC1)C2` (stereo not drawn), the result was inactive.

For `CC1CC(C)CN(c2nc3c(c(=O)[nH]c(=O)n3C)n2CCCSc2nc3ccccc3s2)C1` (stereo not drawn), the result was inactive.

For `O=C(c1cccnc1)N1CCN(C(=O)c2ccccc2F)CC1`, the result was inactive.

On to `CCOc1nc(NCCC2=CCCCC2)nc(N2CCOCC2)n1`, for which the call was inactive.

System in the next experiment: not listed separately
As to the kind of experiment: blockers of RIG-like receptor reporter activation – cell-based, Sendai virus stimulus, luciferase, 10K MLSCN set, TLR/RLR signaling modifier project, primary screen (AID 602276;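 active = inhibition at or above 50% at 10 µM; inactive = inhibition below 50%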;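 note: firefly luciferase from ISG56 promoter only with Renilla not read in this screen; 0% = Sendai virus plus DMSO and 100% = medium plus DMSO without virus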). The following applies: HEK293 RL24 IRF3 luciferase reporter, at 10 µM, hits give high values. (In a reporter assay the amount or activity of a reporter protein is the signal.)
For the molecule `NS(=O)(=O)c1ccc(NC(=O)CSc2nnc(Cc3cccs3)n2-c2ccccc2)cc1`, the inhibition is 17.4%.

Turning to `O=C(O)CSc1ncn[nH]1`, the inhibition is 15.3%.

On to `Cc1ccc2c(C(=O)CN3CCSCC3)c(C)[nH]c2c1`, for which the inhibition was -12.6%.

On to `COc1cccc(CC(=O)Nn2c(C)nc3ccccc3c2=O)c1`, for which the inhibition was -2.22%.

Turning to `Cc1nnc(SCc2cccc(Oc3ccccc3)c2)n1N`, the inhibition is -4.43%.

Take `CC(CCc1ccccc1)NC(=O)C1CCN(S(=O)(=O)c2cnc[nH]2)CC1` (stereo not drawn): the inhibition is 9.51%.

As for `Cc1ccc(C)n1-c1ccc(-n2cnnn2)cc1`, the inhibition was 8.71%.

`CC(OC(=O)CNC(=O)C12CC3CC(CC(C3)C1)C2)C(=O)Nc1ccc(N2CCOCC2)cc1` (stereo not drawn): the inhibition was -2.61%.

Take `CC(C)CC(c1nnnn1C(C)(C)C)N1CCN(C2CCCC2)CC1` (stereo not drawn): the inhibition was 5.92%.

Turning to `CCOC(=O)C1=C(c2ccccc2)N2CCS(=O)(=O)N=C2S1`, the inhibition was 16.1%.

With `CCOC(=O)Nc1ccc2c(c1)N(C(=O)CCN1CCOCC1)c1ccccc1S2`, the inhibition is 6.28%.

As for `c1cnc(NCCNc2ncccn2)nc1`, the inhibition is 5.48%.

As to `CN(C)C(=O)COc1ccc2cc(-c3ccccc3)c(=O)oc2c1`, the inhibition was -24.2%.

On to `COc1ccc(COC(=O)c2n[nH]c3ccccc23)cc1F`, for which the inhibition was -16.1%.

In the case of `Cc1cc(C(=O)COC(=O)CCc2nc3ccccc3s2)c(C)n1C`, the inhibition was 16.3%.

With `Cn1c(=O)cc(SCC(=O)NCc2cccnc2)c2ccccc21`, the inhibition is 9.23%.

With `CSc1ccc(-c2cc(=O)c3ccccc3o2)cc1`, the inhibition is -21%.

On to `Cn1c(C(=O)OC(C(=O)NC2CCCC2)c2cccnc2)cc2sccc21` (stereo not drawn), for which the inhibition is 18.1%.

As for `C=CCSc1nnc(-c2ccc(Cl)cc2Cl)o1`, the inhibition was -1.24%.

As for `COCc1nnc(SCC(=O)NC(C)c2ccccc2)n1-c1ccccc1` (stereo not drawn), the inhibition is 14.7%.

With `Cc1nc2ccc(F)cc2cc1C(=O)NCC1CCCO1` (stereo not drawn), the inhibition was 17.3%.

With `COc1ccc(OCCOC(=O)c2cccc(-n3cnnn3)c2)cc1`, the inhibition is -2.23%.

As for `Cc1occc1-c1nnc(SCC(=O)N2CCOCC2)n1Cc1ccco1`, the inhibition is 8.29%.

On to `COc1ccccc1C(=O)NCC(c1cccnc1)N(C)C` (stereo not drawn), for which the inhibition was 10.3%.

In the case of `O=C1NC(=O)C(CC(=O)N(c2ccccc2)C2(C(=O)NC3CCCC3)CCCCC2)N1` (stereo not drawn), the inhibition is 14.9%.

Turning to `CCOC(=O)N1CCN(C(=O)CN(Cc2ccccc2)S(=O)(=O)c2ccc(OC)c(C)c2)CC1`, the inhibition was -4.93%.

Turning to `O=C(CSc1nc2ccccc2o1)N1CCN(C(=O)c2ccco2)CC1`, the inhibition was 3.77%.

Take `c1cc2c(cc1C1CCCN1)OCCCO2` (stereo not drawn): the inhibition was -9.84%.

Take `COCCNC(=O)C(c1ccc(C)o1)N(C(=O)c1snc(C(N)=O)c1N)c1ccc(C)cc1` (stereo not drawn): the inhibition is 12.5%.

With `O=C(CN1CCN(Cc2ccccc2)CC1)NCC1COc2ccccc2O1` (stereo not drawn), the inhibition is 12.2%.

As for `Cc1nc2ccccc2nc1OCC(=O)Nc1cc(C(F)(F)F)ccc1N1CCOCC1`, the inhibition is 12.4%.

Consider `O=C(COc1ccc(F)cc1)Nc1ccc(-n2cnnn2)cc1`, for which the inhibition is 8.39%.

On to `COc1ccc(N2CCN(C(=O)CSc3ccccc3)CC2)cc1`, for which the inhibition is -14.2%.

On to `COC(=O)CCn1nnc(-c2ccc(C)cc2)n1`, for which the inhibition was 21.3%.

Consider `COc1cccc(NC(=O)c2ccccc2NS(C)(=O)=O)c1`, for which the inhibition was 18.7%.

For `CN(CC(=O)Nc1cccnc1)S(=O)(=O)c1cc(Cl)ccc1Cl`, the inhibition was -8.87%.

As to `CC12CN3CCN(CC(C3)C1(O)CN1CCCCC1)C2` (stereo not drawn), the inhibition was 10.7%.

Consider `CC1CC(C)CN(c2nc3c(c(=O)[nH]c(=O)n3C)n2CCCSc2nc3ccccc3s2)C1` (stereo not drawn), for which the inhibition is 10.4%.

`O=C(c1cccnc1)N1CCN(C(=O)c2ccccc2F)CC1`: the inhibition was -1.4%.

Turning to `CCOc1nc(NCCC2=CCCCC2)nc(N2CCOCC2)n1`, the inhibition is 10.2%.
